Experimental data from ChEMBL document CHEMBL1125077, “Synthetic and computer-assisted analyses of the pharmacophore for the benzodiazepine receptor inverse agonist site” (J Med Chem, 1990).

The compounds below were run against GABA-A receptor; anion channel (assay: In vitro inhibition of 3[H]Diazepam binding to Benzodiazepine receptor from rat cerebral cortical membranes).
Type: cell membranes, Membrane
Procedure, shortened: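 Rat cerebral cortex (decapitation) homogenized in 50 mM Tris-HCl pH 7.4, spun 20000g 20 min at 4 °C, washed three times, resuspended in 50 volumes buffer. Incubated with [3H]diazepam (final 2 nM) at 4 °C for 120 min, then filtered on GF/B with ice-cold buffer washes. Nonspecific binding taken with 10 μM flunitrazepam. IC50 from Hill plots, at least six inhibitor concentrations, mean of three or more experiments.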

IC50 [nM]	SMILES
7540	CCc1nc(C(=O)OC)cc2c1[nH]c1ccccc12
500	CC(C)Oc1cc2c(cn1)[nH]c1ccccc12
98	CCCCOc1cc2c(cn1)[nH]c1ccccc12
245	CCCCc1cc2c(cn1)[nH]c1ccccc12
1700	CCOC(=O)c1cc2c(cn1)sc1ccccc12
2400	CCOC(=O)c1cc2c(cn1)nc(O)c1ccccc12
9200	CCOC(=O)c1cc2c(cn1)oc1ccccc12
653	COC(=O)c1cc2[nH]c3ccccc3c2cn1

The remaining lines, values behind:

SMILES	IC50 [nM]
CCOC(=O)c1cc2c3ccccc3c(N=O)c-2c[nH]1	5000
COC(=O)c1cc2c3ccccc3n3c(=O)ccc(n1)c23	100
CC(C)(C)OC(=O)c1cc2c3ccccc3nc-2c[nH]1	10
CCOC(=O)c1cc2c(cn1)[nH]c1ccccc12	5
CCCC(=O)c1cc2c(cn1)[nH]c1ccccc12	2.8
c1ccc2c(c1)[nH]c1c2ccc2[nH]c3ccccc3c21	1970
Cc1ccc2c(c1)[nH]c1c3c4ccccc4nc-3c[nH]c12	10
CCOC(=O)c1cc2c(cn1)Cc1ccccc1-2	680
CC(C)(C)COC(=O)c1cc2c3ccccc3nc-2c[nH]1	750
Cc1cccc2[nH]c3c4c5ccccc5nc-4c[nH]c3c12	6860
COC(=O)c1cc2c3ccccc3n(C(C)=O)c2cn1	9
C[n+]1cc2[nH]c3ccccc3c2c2[nH]c3ccccc3c21	4660
CCc1nc2c3ccccc3[nH]c2c2c1[nH]c1ccccc12	285
Cc1nccc2c1[nH]c1ccccc12 [HARMAN]	12400

These compounds were tested against GABA-A receptor; anion channel (assay: In vitro inhibition of 3[H]Diazepam binding to Benzodiazepine receptor from rat cerebral cortical membranes; value ranges from 4-12 nM).
Type: cell membranes, Membrane

SMILES	IC50 [nM]
S=C=Nc1cc2c3ccccc3nc-2c[nH]1	4
